In series [1] the target is T1, Angiotensin II receptor (Rattus norvegicus) (UniProt P29089+P25095+P35351). In words: Inhibitory activity on AII (100 ng/kg iv)-induced pressor response after administration at 0.1 mg/kg po in conscious male Sprague-Dawley rats at 7 h. In kind it is functional, organism-based. Set-up: dose 0.1 mg/kg. In a few lines:
(§1)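 Conscious male Sprague-Dawley rats received test compounds orally at 0.1 mg/kg. AII (100 ng/kg iv) was given as a pressor challenge at each time point after dosing, and percent inhibition of the pressor response was recorded. Experiments were run in duplicate (n = 2); parent drug and one ester used n = 3. Inhibition may vary by less than 30%.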

Series [2] relates to Rattus norvegicus. Description: Inhibitory activity on AII (100 ng/kg iv) -induced pressor response after administration at 0.1 mg/kg po in Dawley rats at 0.5 h. In kind it is functional. In a few lines:
as §1

Series [3] deals with T1, Angiotensin II receptor (Rattus norvegicus). Description: Inhibitory activity on AII (100 ng/kg iv)-induced pressor response after administration at 0.1 mg/kg po in conscious male Sprague-Dawley rats at 3 h. In kind it is functional, organism-based. Further details: dose 0.1 mg/kg. In a few lines: as §1
The target is the same in series [4]. In words: Inhibitory activity on AII (100 ng/kg iv)-induced pressor response after administration at 0.1 mg/kg po in conscious male Sprague-Dawley rats at 24 h. In kind it is functional, organism-based. Further details: dose 0.1 mg/kg. In a few lines:
as §1

For series [5] the target is unchanged. Description: Inhibitory activity on AII (100 ng/kg iv)-induced pressor response after administration at 0.1 mg/kg po in conscious male Sprague-Dawley rats at 5 h. Further details: dose 0.1 mg/kg. In kind it is functional, organism-based. In a few lines: as §1
The target is the same in series [6]. Description: Inhibitory activity on AII (100 ng/kg iv)-induced pressor response after administration at 0.1 mg/kg po in conscious male Sprague-Dawley rats at 2 h. Further details: dose 0.1 mg/kg. In kind it is functional, organism-based. In a few lines: as §1
Series [7] concerns Rattus norvegicus. In words: Inhibitory activity on AII (100 ng/kg iv) -induced pressor response after administration at 0.1 mg/kg po in Dawley rats at 1 h. In kind it is functional. In a few lines: as §1
In series [8] the target is T1, Angiotensin II receptor (Rattus norvegicus). Description: Inhibitory effect on AII (100 ng/kg iv)-induced pressor response after administration at 0.1 mg/kg po in conscious male Sprague-Dawley rats at 0.5 h. In kind it is functional, organism-based. Set-up: dose 0.1 mg/kg. In a few lines: as §1
For series [9] the target is unchanged. In words: Inhibitory activity on AII (100 ng/kg iv)-induced pressor response at 0.1 mg/kg po in conscious male Sprague-Dawley rats at 1 h. In kind it is functional, organism-based. Set-up: dose 0.1 mg/kg. In a few lines:
as §1

Series [10] is described as follows: Tested against A II at (100 ng/kg iv) in Dawley rats (n=2). 24 h. In kind it is functional. In a few lines: as §1
Series [11] in a line: Tested for half- life in rat small intestine homogenate (1%). In kind it is ADME. In a few lines:
(§2)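 Prodrugs (final 10 μg/mL) were incubated at 37 °C in rat 1% small intestine homogenate, 2% liver homogenate or 10% plasma. Aliquots taken from 10 s to 30 min were deproteinized with methanol, and the residue was redissolved in 1/15 M phosphate buffer. Released parent acid was measured by HPLC (ODS column, UV 258 nm, 0.01 M KH2PO4/MeCN 55/45). t1/2 was taken from the concentration change; mean ± SD, n = 3.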

Series [12] in a line: Tested for Half- life in rat liver homogenate (2%). In kind it is ADME. In a few lines: as §2
Series [13] can be described thus: Tested for Half- life in rat plasma homogenate (10%) at 37 degree Centigrade. In kind it is ADME. In a few lines: as §2

Broadly, the inhibition is the percentage by which the read-out fell short of the control. A higher inhibition goes with a response far below the control. By inhibition in vivo is commonly meant how much of the control response was suppressed. The low end stands for little suppression, the high end for strong suppression. By Inhibition is commonly meant how much of the control response was suppressed. High values mean a response far below the control, low ones a response near the control. As usually defined, the half-life is the time in which the quantity being followed falls by half.

As for `CCCCc1nc2cccc(C(=O)OCCO)c2n1Cc1ccc(-c2ccccc2-c2nn[nH]n2)cc1`, the inhibition in series [1] came to 25%; in series [3], 11%; in series [4], 20%; in series [5], 21%; in series [6] it was 10%. Further, the inhibition in vivo at 0.1 mg/kg in [2] and in series [7] was 7% in each case.

As to `CCCCc1nc2cccc(C(=O)OCc3oc(=O)oc3C)c2n1Cc1ccc(-c2ccccc2-c2nnn(Cc3oc(=O)oc3C)n2)cc1.CCCCc1nc2cccc(C(=O)OCc3oc(=O)oc3C)c2n1Cc1ccc(-c2ccccc2-c2nnnn2Cc2oc(=O)oc2C)cc1`, the inhibition amounted to 46% in [1]; 7% in series [8]; 9% in series [9]; 60% in series [3]; 59% in series [5]; 33% in [6]. In addition, in series [10], the Inhibition came to 17%.

In the case of `CCCCc1nc2cccc(C(=O)O)c2n1Cc1ccc(-c2ccccc2-c2nnnn2C)cc1`, the inhibition in series [1] stood at 53%; in series [3], 56%; in [4], 16%; in series [5] it was 59%; in series [6], 29%. Moreover, the figures for the inhibition in vivo at 0.1 mg/kg in [2] and in series [7] were 12% and 29%, respectively.

Consider `CCCCc1nc2cccc(C(=O)OC)c2n1Cc1ccc(-c2ccccc2-c2nn[nH]n2)cc1`, for which the inhibition in [1] was determined as 27%; in series [3], 47%; in series [4], 11%; in series [5], 38%; in [6], 50%. For the same compound, the inhibition in vivo at 0.1 mg/kg in [2] was 11%; in series [7], 52%.

As to `CCCCOC(=O)c1cccc2nc(CCCC)n(Cc3ccc(-c4ccccc4-c4nn[nH]n4)cc3)c12`, the inhibition turned out to be 90% in [1]; 78% in series [3]; 76% in series [4]; 88% in series [5]; 80% in series [6]. In addition, the inhibition in vivo at 0.1 mg/kg in series [2] stood at 16%; in series [7], 40%.

Consider `CCOc1nc2cccc(C(=O)OCOC(=O)C(C)(C)C)c2n1Cc1ccc(-c2ccccc2-c2nn[nH]n2)cc1`, for which the inhibition in series [1] came out at 86%; in [8], 42%; in series [9] it was 77%; in series [3], 86%; in series [4], 43%; in series [5] it was 87%. The compound also gave an inhibition in [6] of 88%. Moreover, the results for the half-life in series [11], in [12] and in series [13] were 0.3 min, 0.48 min and 0.15 min, respectively.

As to `CCCCc1nc2cccc(C(=O)OCCN3CCOCC3)c2n1Cc1ccc(-c2ccccc2-c2nn[nH]n2)cc1`, the inhibition in series [1] was found to be 96%; in [3], 96%; in series [4], 66%; in series [5], 96%; in [6] it was 96%. Further, the inhibition in vivo at 0.1 mg/kg in series [2] turned out to be 67%; in series [7], 94%.

Take `CCCCc1nc2cccc(C(=O)OCC)c2n1Cc1ccc(-c2ccccc2-c2nn[nH]n2)cc1`: the inhibition in series [1] was found to be 63%; in series [4], 47%; in [5], 68%; in series [6] it was 46%. Moreover, the inhibition in vivo at 0.1 mg/kg turned out to be 7% in [2] and 25% in series [7].

For `CCCCc1nc2cccc(C(=O)O)c2n1Cc1ccc(-c2ccccc2-c2nn[nH]n2)cc1`, the figures for the inhibition in vivo at 0.1 mg/kg in series [2] and in series [7] were 8% and 33%, respectively. Also, the inhibition in [4] stood at 42%; in series [6] it was 45%.

For the compound `CCCCc1nc2cccc(C(=O)O)c2n1Cc1ccc(-c2ccccc2-c2nnn(C)n2)cc1`, the inhibition turned out to be 26% in series [1]; 9% in [3]; 23% in series [4]; 13% in series [5]; 6% in series [6]. Moreover, the inhibition in vivo at 0.1 mg/kg in series [2] came out at 22%; in series [7], 26%.

For `CCCCc1nc2cccc(C(=O)OCOC(=O)C(C)(C)C)c2n1Cc1ccc(-c2ccccc2-c2nn[nH]n2)cc1`, the inhibition in [1] was 86%; in series [8], 58%; in series [9], 90%; in series [3], 95%; in series [4] it was 50%; in series [5], 92%. Also, the inhibition in series [6] is 96%. Moreover, the half-life in [11] stood at 1.08 min; in series [12], 3.61 min; in [13], 0.69 min.

As to `CCOc1nc2cccc(C(=O)OC(C)OC(=O)OC3CCCCC3)c2n1Cc1ccc(-c2ccccc2-c2nnn[nH]2)cc1` (stereo not drawn) [CANDESARTAN CILEXETIL], the half-life was 4.92 min in series [11], 2.29 min in series [12] and 2.73 min in series [13].

Regarding `CCCCc1nc2cccc(C(=O)OCCN(C)C)c2n1Cc1ccc(-c2ccccc2-c2nn[nH]n2)cc1`, the inhibition was found to be 14% in series [1]; 32% in series [3]; 9% in series [4]; 26% in series [5]; 27% in [6]. Besides, the values for the inhibition in vivo at 0.1 mg/kg in series [2] and in series [7] were 0% and 19%, respectively.

For the compound `CCCCc1nc2cccc(C(=O)OCCN3CCCCC3)c2n1Cc1ccc(-c2ccccc2-c2nn[nH]n2)cc1`, the inhibition is 49% in series [1]; 69% in [3]; 28% in series [4]; 62% in series [5]; 46% in [6]. Further, the inhibition in vivo at 0.1 mg/kg was 20% in series [2] and 47% in series [7].

For `CCCCc1nc2cccc(C(=O)O)c2n1Cc1ccc(-c2ccccc2-c2nnn(COC(=O)C(C)(C)C)n2)cc1.CCCCc1nc2cccc(C(=O)O)c2n1Cc1ccc(-c2ccccc2-c2nnnn2COC(=O)C(C)(C)C)cc1`, the inhibition in series [1] stood at 69%; in series [8], 7%; in series [9], 4%; in [3] it was 63%; in series [4] it was 32%; in series [5], 67%. Besides, the inhibition in series [6] was 33%. The half-life came out at 22.7 min in series [11], 9.8 min in series [12] and 3.94 min in [13].

As for `CCCCc1nc2cccc(C(=O)OC(C)OC(=O)OC3CCCCC3)c2n1Cc1ccc(-c2ccccc2-c2nn[nH]n2)cc1` (stereo not drawn), the inhibition was 79% in series [1]; 58% in [8]; 85% in series [9]; 81% in series [3]; 47% in [4]; 78% in series [5]. Also, the inhibition in series [6] stood at 84%.

The values above are taken from ChEMBL document CHEMBL1126763, “Nonpeptide angiotensin II receptor antagonists. Synthesis and biological activity of potential prodrugs of benzimidazole-7-carboxylic acids” (J Med Chem, 1993).
